Measured values taken from publication PMC6427047 (Cell chemical biology, 2017).

How the values were obtained:
8 selected kinases = test: Immunoblot validation of kinase degradation in MOLM-14 cells; format: cell-based, Human; conditions: pretreatment then 4-hour co-treatment with TL12-186
Outline: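 MOLM-14 cells were exposed to test compound for 4 h, then lysed. Lysates were cleared by max-speed centrifugation at 4°C for 10 min. Protein was quantified by BCA and normalized. Samples were mixed with LDS sample buffer containing fresh 10% 2-mercaptoethanol and immunoblotted for the target kinases.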

[1] = tested on: WT and CRBN−/− MOLM-14 and MOLT-4 cells; test: 2-day proliferation assays, WT and CRBN−/− cells; format: cell-based, Human; conditions: CRBN−/− MOLM-14 and MOLT-4, 2-day
FLT3 = target: T1, FLT3 (Homo sapiens, UniProt P36888); test: Immunoblot in MOLM-14 cells; format: cell-based
T1 sequence (P36888 610-943 limits assumed): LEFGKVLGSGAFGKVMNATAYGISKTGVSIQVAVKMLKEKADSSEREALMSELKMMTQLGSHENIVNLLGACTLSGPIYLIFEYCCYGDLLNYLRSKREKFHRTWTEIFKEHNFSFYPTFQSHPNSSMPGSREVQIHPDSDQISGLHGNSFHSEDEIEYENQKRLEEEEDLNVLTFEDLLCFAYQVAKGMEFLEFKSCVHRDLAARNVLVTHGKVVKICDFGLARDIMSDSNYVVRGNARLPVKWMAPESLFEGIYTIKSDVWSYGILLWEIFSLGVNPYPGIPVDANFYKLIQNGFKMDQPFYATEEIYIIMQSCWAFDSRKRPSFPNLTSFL

`NS(=O)(=O)OC[C@@H]1C[C@@H](n2ccc3c(N[C@H]4CCc5ccccc54)ncnc32)C[C@@H]1O` [MLN4924] was tested, and the “effect of 4-hour pretreatment on TL12-186-induced kinase degradation” value (shortened to “effect of 4-hour pretreatment”) (8 selected kinases) was “reverse the degradation effect of TL12-186”.
In the case of `CC(C)S(=O)(=O)c1ccccc1Nc1nc(Nc2ccc(N3CCC(N4CCN(C)CC4)CC3)cc2)ncc1Cl` [TL13-87], the “inhibition of cellular proliferation in CRBN−/− cells” value [1] was “more potent inhibition of cellular proliferation relative to the degrader molecules”.
With `CC(C)C[C@H](NC(=O)[C@H](CCc1ccccc1)NC(=O)CN1CCOCC1)C(=O)N[C@@H](Cc1ccccc1)C(=O)N[C@@H](CC(C)C)C(=O)[C@@]1(C)CO1` [carfilzomib] the “effect of 4-hour pretreatment” value (8 selected kinases) was “reverse the degradation effect of TL12-186”.
In the case of `CCN(CC)CCCC(C)Nc1ccnc2cc(Cl)ccc12` (centres unmarked) [chloroquine], the “rescue of TL12-186-induced FLT3 degradation by autophagy inhibition” value (FLT3) was “cannot significantly rescue the degradation of FLT3”.
In the case of `Nc1cccc2c1C(=O)N(C1CCC(=O)NC1=O)C2=O` (centres unmarked) [pomalidomide], the “effect of 4-hour pretreatment” value (8 selected kinases) was “reverse the degradation effect of TL12-186”.
